Columns and labels:
[1] = molecular target: Serotonin 1 (5-HT1) receptor (Rattus norvegicus) (UniProt P28564+P30940+P19327+P28565); assay: Compound at 1 uM was tested for the inhibition of radioligand [3H]5-HT binding to 5-hydroxytryptamine 1 receptor in rat cerebral cortex; type: tissue-based
Summary of the method: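 Rat cerebral cortex membranes; [3H]5-HT, 10 min at 37 °C, Tris-HCl/NaCl/EDTA buffer pH 7.4; 10 μM 5-HT for nonspecific binding. Filtered, washed three to four times, scintillation counted. Percent inhibition at 1 μM test compound, in duplicate.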

[2] = molecular target: T1, Alpha-1D adrenergic receptor (Homo sapiens, UniProt P25100); assay: Binding affinity towards cloned human alpha-1D adrenergic receptor was determined using [125]-HEAT as radioligand
T1 sequence (P25100 whole entry): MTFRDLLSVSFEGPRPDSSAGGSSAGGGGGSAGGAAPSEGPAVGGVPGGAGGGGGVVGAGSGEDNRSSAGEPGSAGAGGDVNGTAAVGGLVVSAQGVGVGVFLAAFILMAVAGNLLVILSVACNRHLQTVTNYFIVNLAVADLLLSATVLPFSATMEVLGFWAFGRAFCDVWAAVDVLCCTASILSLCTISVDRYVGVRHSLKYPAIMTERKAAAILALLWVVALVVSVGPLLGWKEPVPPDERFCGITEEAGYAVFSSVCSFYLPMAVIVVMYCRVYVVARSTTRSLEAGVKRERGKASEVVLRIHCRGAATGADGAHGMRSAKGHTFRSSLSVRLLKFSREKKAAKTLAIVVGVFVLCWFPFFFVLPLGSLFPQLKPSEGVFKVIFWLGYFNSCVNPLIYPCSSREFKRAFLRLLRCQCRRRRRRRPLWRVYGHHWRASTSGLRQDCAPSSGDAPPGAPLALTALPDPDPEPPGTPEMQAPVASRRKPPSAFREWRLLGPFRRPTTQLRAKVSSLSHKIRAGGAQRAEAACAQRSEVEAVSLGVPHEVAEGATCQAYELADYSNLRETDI
Summary of the method: (§1)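 Human α1a, α1b and α1d cDNAs transiently expressed in COS-1 cells (DEAE-dextran); membranes harvested 72 h post-transfection. Competition versus 50 pM [125I]HEAT (final), 0.1 pM–10 μM test compound in half-log steps, in TNE buffer pH 7.4. Membrane protein 0.1 μg (α1a, α1b) or 2.6 μg (α1d); 1 h at 25 °C. Filtration, scintillation counting; Ki = IC50/(1 + [L]/Kd). Ratios are subtype Ki over α1a Ki.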

[3] = molecular target: T2, Alpha-2A adrenergic receptor (Homo sapiens) (UniProt P08913); assay: Compound at 1 uM was tested for the inhibition of radioligand [3H]MK-912 binding to recombinant human alpha-2A adrenergic receptor
T2 sequence (whole entry): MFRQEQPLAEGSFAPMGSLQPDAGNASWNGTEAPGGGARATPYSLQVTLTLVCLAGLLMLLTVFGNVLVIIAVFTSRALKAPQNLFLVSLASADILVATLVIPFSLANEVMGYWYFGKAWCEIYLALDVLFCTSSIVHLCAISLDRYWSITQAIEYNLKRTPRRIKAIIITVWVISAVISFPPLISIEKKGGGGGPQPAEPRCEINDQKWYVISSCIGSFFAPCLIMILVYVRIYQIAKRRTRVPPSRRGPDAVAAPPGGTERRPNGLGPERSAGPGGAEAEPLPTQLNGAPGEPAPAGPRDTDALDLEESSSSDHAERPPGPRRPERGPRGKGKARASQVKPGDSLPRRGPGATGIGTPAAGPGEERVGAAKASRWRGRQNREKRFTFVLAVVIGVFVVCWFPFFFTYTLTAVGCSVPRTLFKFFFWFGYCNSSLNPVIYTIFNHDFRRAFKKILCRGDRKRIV
Summary of the method: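 Recombinant human α2a or α2c receptors in CHO cell membranes; [3H]MK912, 60 min at 25 °C in 50 mM Tris-HCl, 150 mM NaCl, 5 mM EDTA, pH 7.4; WB4101 (10 μM) for nonspecific binding. Percent inhibition at 1 μM in duplicate; filtration, scintillation counting.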

[4] = molecular target: Adrenergic receptors; alpha-1 A & B (Homo sapiens) (UniProt P35348+P35368); assay: Ratio of binding affinity towards Alpha1b to Alpha-1A; type: protein assay; summary of the method: as §1
[5] = molecular target: 5-hydroxytryptamine receptor 7 (Homo sapiens, UniProt P34969); assay: Compound at 1 uM was tested for the inhibition of radioligand [3H]LSD binding to recombinant human 5-hydroxytryptamine 7 receptor
Summary of the method: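 Human 5-HT7 expressed in CHO cells; [3H]LSD, 120 min at 37 °C, pH 7.4 Tris-HCl/NaCl/EDTA; 5 μM 5-HT for nonspecific binding. Compound at 1 μM, duplicate determinations of percent inhibition; filtration, scintillation counting.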

[6] = molecular target: T3, Alpha-2B adrenergic receptor (Rattus norvegicus) (UniProt P19328); assay: Compound at 1 uM was tested for the inhibition of radioligand [3H]yohimbine binding to rat alpha-2B adrenergic receptor
T3 sequence (whole entry): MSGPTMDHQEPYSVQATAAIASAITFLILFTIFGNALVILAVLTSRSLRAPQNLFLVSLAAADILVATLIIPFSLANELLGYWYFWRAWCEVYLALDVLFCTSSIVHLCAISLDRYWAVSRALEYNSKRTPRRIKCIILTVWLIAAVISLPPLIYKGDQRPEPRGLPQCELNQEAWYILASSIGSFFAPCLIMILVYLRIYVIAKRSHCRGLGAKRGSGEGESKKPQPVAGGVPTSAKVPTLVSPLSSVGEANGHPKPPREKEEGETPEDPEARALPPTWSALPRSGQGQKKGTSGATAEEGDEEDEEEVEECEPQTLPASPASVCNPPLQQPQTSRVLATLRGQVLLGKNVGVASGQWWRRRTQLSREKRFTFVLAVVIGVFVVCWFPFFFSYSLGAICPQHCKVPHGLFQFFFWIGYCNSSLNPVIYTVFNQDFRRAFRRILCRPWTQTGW
Summary of the method: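 Rat kidney cortical membranes; [3H]yohimbine, 25 °C for 30 min, pH 7.4 Tris-HCl/NaCl/EDTA; 10 μM phentolamine for nonspecific binding. Percent inhibition at 1 μM compound, in duplicate; filtration, scintillation counting.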

Sequence of 5-hydroxytryptamine receptor 7 (P34969 whole entry): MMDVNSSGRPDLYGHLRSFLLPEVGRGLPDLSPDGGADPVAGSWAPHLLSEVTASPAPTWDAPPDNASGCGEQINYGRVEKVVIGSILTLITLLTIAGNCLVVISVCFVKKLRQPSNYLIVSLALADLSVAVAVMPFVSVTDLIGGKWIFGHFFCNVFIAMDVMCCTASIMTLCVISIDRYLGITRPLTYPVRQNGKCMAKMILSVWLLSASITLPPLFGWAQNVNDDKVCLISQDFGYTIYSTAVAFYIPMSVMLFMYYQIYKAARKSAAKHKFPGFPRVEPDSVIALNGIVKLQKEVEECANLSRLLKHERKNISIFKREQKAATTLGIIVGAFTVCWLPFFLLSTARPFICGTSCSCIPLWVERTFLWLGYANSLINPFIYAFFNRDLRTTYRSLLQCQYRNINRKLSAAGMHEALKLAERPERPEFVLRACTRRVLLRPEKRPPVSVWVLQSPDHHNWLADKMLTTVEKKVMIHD

Compound `CC(C)Oc1ccccc1N1CCN(CCCNC(=O)c2ccc3c(c2)C(=O)N(c2cccc(F)c2)C3=O)CC1` has an inhibition [1] of 88%, a Ki [2] of 22 nM and an inhibition [3] of 78%. The Ratio [4] was 1180, the inhibition [5] was 92% and the inhibition [6] was 78%.
`CCOc1ccccc1OCCN[C@H](C)Cc1ccc(OC)c(S(N)(=O)=O)c1` [TAMSULOSIN] showed an inhibition [1] of 62%, a Ki [2] of 0.18 nM and an inhibition [3] of 82%. It also gave an inhibition [5] of 74% and an inhibition [6] of 86%.
With `CC(C)Oc1ccccc1N1CCN(C[C@@H](O)CNC(=O)c2ccc3c(c2)C(=O)N(c2cccc(F)c2)C3=O)CC1` the inhibition [1] was 49%, the Ki [2] was 190 nM and the inhibition [3] was 29%. For the same compound, the Ratio [4] was > 1960, the inhibition [5] was 95% and the inhibition [6] was 70%.
`COc1ccc(N2C(=O)c3ccc(C(=O)NCCCN4CCN(c5ccccc5OC(C)C)CC4)cc3C2=O)cc1` showed an inhibition [1] of 90%, a Ki [2] of 16 nM and an inhibition [3] of 80%. It also gave a Ratio [4] of 3280, an inhibition [5] of 92% and an inhibition [6] of 79%.
For `Cc1ccc(N2C(=O)c3ccc(C(=O)NC[C@H](O)CN4CCN(c5ccccc5OC(C)C)CC4)cc3C2=O)cc1`, the inhibition [1] was 64%, the Ki [2] was 54 nM and the inhibition [3] was 19%. For the same compound, the Ratio [4] was > 5690, the inhibition [5] was 90% and the inhibition [6] was 75%.
`CC(C)Oc1ccccc1N1CCN(C[C@@H](O)CNC(=O)c2ccc3c(c2)C(=O)N(c2ccc(N(C)C)cc2)C3=O)CC1` was tested, and the inhibition [1] was 66%, the Ki [2] was 52 nM and the inhibition [3] was 18%. For the same compound, the Ratio [4] was > 6060, the inhibition [5] was 95% and the inhibition [6] was 73%.
Work on `Cc1ccc(N2C(=O)c3ccc(C(=O)NCCCN4CCN(c5ccccc5OC(C)C)CC4)cc3C2=O)cc1` yielded an inhibition [1] of 69%, a Ki [2] of 37 nM and an inhibition [3] of 87%. For the same compound, the Ratio [4] was > 12500, the inhibition [5] was 95% and the inhibition [6] was 66%.
